In ChEMBL document CHEMBL4513216, “Probing the Open Global Health Chemical Diversity Library for Multistage-Active Starting Points for Next-Generation Antimalarials” (ACS Infect Dis, 2020):

Experiment: Toxicity liver stage against HepG2, at 10uM
Type: cell-based
Set-up: test concentration 10 uM, cell line HepG2-A16-CD81EGFP
Conditions: human, HepG2-A16-CD81EGFP cells; read-out: INHIBITION
How it was run: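 Uninfected HepG2-A16-CD81EGFP cells, 3 × 10^3 per well, 1536-well, plated on prespotted compound at 10 μM final, parasite-free screening media added to match infected plates; puromycin 10 μM positive, DMSO 0.5% negative; run in parallel with 48 h PbLuc assay at 37 °C, 5% CO2; viability by CellTiter-Glo luminescence, normalized to controls.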

Nc1cc2c(nn1)CCN(C(=O)c1csc(-c3ccco3)n1)C2
cytotoxicity at 10 µM: -2.79%

CC(C)[C@@H]1CN(CCOc2ccc(Cl)cc2)C[C@H]1NS(C)(=O)=O
cytotoxicity at 10 µM: -52.4%

O=C1[C@@H]2CN(c3ncnc4[nH]ccc34)C[C@]2(C(=O)O)CN1CC1CC1
cytotoxicity at 10 µM: 2.62%

CN1CC[C@H](c2nnc(Cc3c[nH]c4ccccc34)o2)C1
cytotoxicity at 10 µM: 4.84%

Cc1ccc(NC2CCN(C(=O)c3cscn3)CC2)nn1
cytotoxicity at 10 µM: -8.73%

COc1cc(N(C)Cc2cccc(-n3cccn3)c2)nc(N)n1
cytotoxicity at 10 µM: 49.1%

COc1ccc(CN2C[C@@H]3OCCN(CCN(C)C)[C@@H]3C2)cc1
cytotoxicity at 10 µM: -86.9%

CCc1ncnc2c1CCN(C(=O)Cc1ccccn1)CC2
cytotoxicity at 10 µM: -8.75%

COCC(C)NC(=O)c1cn(C(C)(C)C)c2ncccc12 (stereo not given)
cytotoxicity at 10 µM: 2.69%

CN(CC1(O)CCCN(Cc2cccc(F)c2F)C1=O)C1CCCCC1 (stereo not given)
cytotoxicity at 10 µM: -11.1%

CSCCC(O)C(=O)N1CCC(OCc2cccnc2)CC1 (stereo not given)
cytotoxicity at 10 µM: 3.96%

CN(Cc1ccncc1)C1COC2(CCN(c3ncc(F)cn3)CC2)C1 (stereo not given)
cytotoxicity at 10 µM: 6.95%

CCc1cc2c(N3CCCC(c4ccn[nH]4)C3)ncnc2s1 (stereo not given)
cytotoxicity at 10 µM: 15.7%

c1cncc(CNc2cccc(OCCN3CCCCC3)c2)c1
cytotoxicity at 10 µM: -0.589%

CS(=O)(=O)N[C@H]1CN(CCOCc2ccccc2)C[C@@H]1C1CC1
cytotoxicity at 10 µM: -1.1%

CC(C)c1nsc(N2CCn3c(nnc3-c3ccccc3)C2)n1
cytotoxicity at 10 µM: -13.9%

Cc1oncc1C(=O)NCc1cc(=O)n2c(n1)CN(CC(C)C)CCC2
cytotoxicity at 10 µM: -0.187%

Cc1cccc(NC2CCN(C(=O)Nc3cccc4[nH]ccc34)CC2)n1
cytotoxicity at 10 µM: -6.85%

O=C(O)c1ccc(S(=O)(=O)Nc2ccccc2CC(F)(F)F)c(F)c1
cytotoxicity at 10 µM: 6.02%

O=C(NCc1csc(-c2cnccn2)n1)c1cnn2c1CCCC2
cytotoxicity at 10 µM: 0.209%

Cc1ccc(N2CCCC(NC(=O)C(C)(C)C#N)C2=O)cc1 (stereo not given)
cytotoxicity at 10 µM: -2.42%

O=C(Cn1c(=O)n(Cc2ccco2)c2ncccc21)NC1CCCCC1
cytotoxicity at 10 µM: 4.73%

O=C(CCCc1nnc(-c2ccccc2)o1)N1CCN(C2CC2)CC1
cytotoxicity at 10 µM: -12%

Cc1ccc(N2CC[C@@H]3CN(Cc4cccc(C)n4)C[C@@H]3C2)nn1
cytotoxicity at 10 µM: 6.34%

O=C(c1nn[nH]c1Nc1cccc(Cl)c1)N1CCSCC1
cytotoxicity at 10 µM: 20.3%

COc1ccc(F)cc1CSCC(=O)N(C)CCC#N
cytotoxicity at 10 µM: -2.32%

Cc1nccn1C1CCCN(C(=O)CCCNc2ncccn2)C1 (stereo not given)
cytotoxicity at 10 µM: -6.42%

CCOC(=O)CC1CCCCN1C(=O)CCc1cc(Cl)no1 (stereo not given)
cytotoxicity at 10 µM: 6.95%

CC(C)N1CCOCC2(CCN(c3cnccn3)CC2)C1
cytotoxicity at 10 µM: -109%

COc1ccc2c(c1)C1(CCN(Cc3ccncc3)CC1)N(C)CC2
cytotoxicity at 10 µM: -14.2%

COCC(=O)NC1CC2(CCN(CCO)CC2)c2ccccc21 (stereo not given)
cytotoxicity at 10 µM: -109%

Cc1cnn(CC2CCCN2Cc2cc(C)no2)c1 (stereo not given)
cytotoxicity at 10 µM: -1.66%

CN(Cc1nc2ccccc2[nH]1)C(=O)CN(C)c1ccccc1
cytotoxicity at 10 µM: -2.46%

Cc1csc(CNC(=O)N2CCN(Cc3cc(C)on3)CC2)n1
cytotoxicity at 10 µM: -5.49%

O=C(Cc1cnc(-c2c(Cl)cccc2Cl)s1)N1CCC2(CC1)OCCO2
cytotoxicity at 10 µM: -0.367%

COc1c(C2CCCN2C(=O)c2cc(C3CC3)on2)c(C)nn1C (stereo not given)
cytotoxicity at 10 µM: -2.87%

Fc1ccc(CN2CCCC(c3nnc(-c4cnccn4)o3)C2)cc1F (stereo not given)
cytotoxicity at 10 µM: -8.03%

CN(C)C(=O)Cc1nc(CN2CCCC2Cn2cncn2)cs1 (stereo not given)
cytotoxicity at 10 µM: 8.58%

CN1CCC(Cc2cc(N(C)C)ncn2)C1 (stereo not given)
cytotoxicity at 10 µM: 3.19%

CN(C(=O)C1CCOCC1)[C@@H]1CCC[C@@H](N2CCOCC2)[C@@H]1O
cytotoxicity at 10 µM: 2.19%

C=C(C)COc1ccc(C(=O)N(C)C(C)c2ccon2)cc1 (stereo not given)
cytotoxicity at 10 µM: 4.18%

O=C(O)[C@@H]1CCN(C(=O)c2ccccn2)[C@@H]1c1ccc(F)cc1
cytotoxicity at 10 µM: 4.16%

O=S(=O)(c1ccc(F)cc1)N1CCCC(c2nccs2)C1 (stereo not given)
cytotoxicity at 10 µM: -6.74%

Cc1cc(C(=O)N2CCC3(CC2)C(=O)N(C)CCN3CC(C)C)c(C)o1
cytotoxicity at 10 µM: -112%

COc1ccc(Cl)cc1-c1nc(N)nc(N(C)C)n1
cytotoxicity at 10 µM: -4.01%

O=C(O)CN(Cc1ccsc1)CC1CCCO1 (stereo not given)
cytotoxicity at 10 µM: -4.39%

CCOC[C@@H]1CCC[C@@]12CN(Cc1cccnc1)CCO2
cytotoxicity at 10 µM: -65.7%

Cc1ccsc1C(=O)N1CCCc2c(c(=O)n(C)n2C)C1
cytotoxicity at 10 µM: 6.95%

Cc1nc(CNC(=O)CCCc2cccs2)no1
cytotoxicity at 10 µM: -46.8%

COc1cc(OC)cc(C(=O)Nc2ncnc3c2CCC3)c1
cytotoxicity at 10 µM: -179%

c1csc(CN2CCn3c(Cn4cncn4)cnc3C2)c1
cytotoxicity at 10 µM: -71.7%

Cc1ccc2c(n1)N(CCN(C)C)CCN(C(=O)c1cscn1)C2
cytotoxicity at 10 µM: -72.7%

COc1cccc2c1OCC(CNC(=O)CCCN1CCOCC1)C2 (stereo not given)
cytotoxicity at 10 µM: 16.6%

CNC(=O)CSC(C)c1ccc(Br)cc1 (stereo not given)
cytotoxicity at 10 µM: -5.71%

CC(C#N)CN(C)Cc1c(Cl)ccc2cccnc12 (stereo not given)
cytotoxicity at 10 µM: -39%
